Experiment [1] is described as follows: Inhibition of GARFTase in Chinese Hamster PC43-10 cells expressing human RFC assessed as reduction in cell growth after 96 hrs by Cell-Titer Blue assay. Conditions: Cricetulus griseus, PC43-10, 96 h. The procedure, abridged:
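PC43-10 (RFC) or R2/PCFT4 (PCFT) CHO, grown in α-MEM + 10% bovine calf serum + G418 (1 mg/mL). ~2000 cells/well exposed to 0–1000 nM drug in folate-free RPMI 1640 with 10% dialyzed FBS and 25 nM leucovorin for 96 h. Viability by Cell-Titer Blue fluorescence; IC50 as 50% growth inhibition relative to drug-free cells; mean of 5–16 experiments.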

Experiment [2] in a line: Inhibition of GARFTase in Chinese Hamster MTXRII-OuaR2-4/RFC/FRalpha/PCFT-null R2 cells assessed as reduction in cell growth after 96 hrs by Cell-Titer Blue assay. The format is cell-based. To be noted: Cricetulus griseus, R2, 96 h.
Experiment [3] in a line: Inhibition of GARFTase in Chinese Hamster RT16 cells expressing human FRalpha assessed as reduction in cell growth after 96 hrs by Cell-Titer Blue assay. Format: cell-based. Conditions: Cricetulus griseus, RT16, 96 h.
Experiment [4] is described as follows: Inhibition of GARFTase in Chinese Hamster MTXRII-OuaR2-4 R2 cells expressing human PCFT assessed as reduction in cell growth after 96 hrs by Cell-Titer Blue assay. Format: cell-based. Conditions: Cricetulus griseus, R2, 96 h.
Experiment [5] can be described thus: Inhibition of GARFTase in Chinese Hamster D4 cells expressing human FRbeta assessed as reduction in cell growth after 96 hrs by Cell-Titer Blue assay. The format is cell-based. To be noted: Cricetulus griseus.
For experiment [6], the species on record is Cricetulus griseus. The experiment can be described thus: Potency index, ratio of (2S)-2-[[4-[4-(2-amino-4-oxo-3,7-dihydropyrrolo[2,3-d]pyrimidin-6-yl)butyl]benzoyl]amino]pentanedioic acid IC50 to compound IC50 for GARFTase in Chinese Hamster RT16 cells expressing human FRalpha assessed as reduction in cell growth after 96 hrs by Cell-Titer Blue assay. The format is cell-based. In a few lines:
(§1)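 CHO sublines from transporter-null R2 cells, expressing human FRβ (D4) or FRα (RT16), were kept in α-MEM with 10% calf serum and G418 (1 mg/mL). They were then moved to folate-free RPMI 1640 with 10% dialyzed FBS for 3 days. ~2000 cells/well were exposed to 0–1000 nM drug with 2 nM leucovorin for 96 h, ± 200 nM folic acid, and read by Cell-Titer Blue fluorescence. IC50 is 50% growth loss versus untreated cells; index is reference IC50 over compound IC50.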

The species entered for experiment [7] is Cricetulus griseus. The experiment in a line: Potency index, ratio of (2S)-2-[[4-[4-(2-amino-4-oxo-3,7-dihydropyrrolo[2,3-d]pyrimidin-6-yl)butyl]benzoyl]amino]pentanedioic acid IC50 to compound IC50 for GARFTase in Chinese Hamster D4 cells expressing human FRbeta assessed as reduction in cell growth after 96 hrs by Cell-Titer Blue assay. The format is cell-based. The procedure, abridged:
as §1

In experiment [8] the target is T1, Trifunctional purine biosynthetic protein adenosine-3 (Homo sapiens) (UniProt P22102).
T1 sequence (whole entry): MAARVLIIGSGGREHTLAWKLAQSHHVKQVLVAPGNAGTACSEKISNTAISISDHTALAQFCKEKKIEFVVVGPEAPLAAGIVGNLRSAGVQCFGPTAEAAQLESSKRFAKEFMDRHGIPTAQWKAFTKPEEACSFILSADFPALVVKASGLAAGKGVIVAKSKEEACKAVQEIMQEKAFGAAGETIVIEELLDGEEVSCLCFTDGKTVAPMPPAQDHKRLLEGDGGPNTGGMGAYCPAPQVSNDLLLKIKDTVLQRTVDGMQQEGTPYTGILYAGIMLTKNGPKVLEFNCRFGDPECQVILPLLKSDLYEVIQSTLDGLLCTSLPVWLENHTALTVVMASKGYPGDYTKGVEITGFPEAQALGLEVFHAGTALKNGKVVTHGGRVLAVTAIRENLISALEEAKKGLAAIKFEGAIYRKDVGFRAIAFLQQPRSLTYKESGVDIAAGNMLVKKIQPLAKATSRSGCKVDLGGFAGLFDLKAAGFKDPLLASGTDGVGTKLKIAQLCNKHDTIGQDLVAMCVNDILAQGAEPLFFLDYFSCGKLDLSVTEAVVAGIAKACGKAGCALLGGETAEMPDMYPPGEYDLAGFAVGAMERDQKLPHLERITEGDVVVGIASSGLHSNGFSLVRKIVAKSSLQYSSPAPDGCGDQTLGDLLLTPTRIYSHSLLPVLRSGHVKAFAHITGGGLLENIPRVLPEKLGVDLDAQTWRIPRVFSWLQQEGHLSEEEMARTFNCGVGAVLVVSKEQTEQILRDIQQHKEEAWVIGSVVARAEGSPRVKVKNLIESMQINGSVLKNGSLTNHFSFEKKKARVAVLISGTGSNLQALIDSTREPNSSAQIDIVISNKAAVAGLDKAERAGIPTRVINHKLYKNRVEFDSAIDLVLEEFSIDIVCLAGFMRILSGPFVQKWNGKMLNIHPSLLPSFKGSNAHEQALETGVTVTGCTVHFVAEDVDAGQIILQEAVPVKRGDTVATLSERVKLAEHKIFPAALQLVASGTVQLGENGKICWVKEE
The experiment in a line: Potency index, ratio of (2S)-2-[[4-[4-(2-amino-4-oxo-3,7-dihydropyrrolo[2,3-d]pyrimidin-6-yl)butyl]benzoyl]amino]pentanedioic acid IC50 to compound IC50 for GARFTase in human KB cells assessed as reduction in cell growth after 96 hrs by Cell-Titer Blue assay. The format is cell-based. In a few lines: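 KB human carcinoma cells, which express RFC, FRα and PCFT, were maintained in folate-free RPMI with 10% FBS. ~2000 cells/well were exposed to 0–1000 nM drug in folate-free RPMI 1640 with 10% dialyzed FBS and 2 nM leucovorin for 96 h, ± 200 nM folic acid. Viability was read by Cell-Titer Blue fluorescence. IC50 is 50% growth loss versus untreated cells; index is reference IC50 over compound IC50.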

By IC50 is commonly meant the concentration needed to halve the response being measured.

Bounds are passed on as bounds.

On to `CC(=O)N(CCCc1cc2c(=O)[nH]c(N)nc2[nH]1)c1ccc(C(=O)N[C@@H](CCC(=O)O)C(=O)O)cc1`, for which the IC50 in experiment [1] is above 1000 nM; in experiment [2], above 1000 nM; in experiment [3], 57.2 nM; in experiment [4], above 1000 nM; in experiment [5], 12.8 nM.
For `Nc1nc2[nH]c(CCCSc3ccc(C(=O)N[C@@H](CCC(=O)O)C(=O)O)cc3)cc2c(=O)[nH]1`, the IC50 in experiment [1] is above 1000 nM; in experiment [2] it was above 1000 nM; in experiment [3] it was 2.56 nM; in experiment [4], 593 nM; in experiment [5] it was 0.6 nM. In addition, the Ratio IC50 came out at 2 in the experiment filed under Cricetulus griseus [6], 16 in the experiment filed under Cricetulus griseus [7] and 6 in experiment [8].
With `Nc1nc2[nH]c(CCNc3ccc(C(=O)N[C@@H](CCC(=O)O)C(=O)O)cc3)cc2c(=O)[nH]1`, the IC50 in experiment [1] is 510 nM; in experiment [2], above 1000 nM; in experiment [3], 3.04 nM; in experiment [4] it was 87.4 nM; in experiment [5] it was 0.62 nM.
Turning to `Nc1nc2[nH]c(CCCN(C(=O)C(F)(F)F)c3ccc(C(=O)N[C@@H](CCC(=O)O)C(=O)O)cc3)cc2c(=O)[nH]1`, the IC50 in experiment [1] is above 1000 nM; in experiment [2] it was above 1000 nM; in experiment [3] it was 5.78 nM; in experiment [4] it was 487 nM; in experiment [5], 3.87 nM. Besides, the Ratio IC50 in the experiment listed under Cricetulus griseus [7] stood at 3.
For the compound `Nc1nc2[nH]c(CCCOc3ccc(C(=O)N[C@@H](CCC(=O)O)C(=O)O)cc3)cc2c(=O)[nH]1`, the IC50 was above 1000 nM in experiment [1]; above 1000 nM in experiment [2]; 4.6 nM in experiment [3]; above 1000 nM in experiment [4]; 5.6 nM in experiment [5]. In addition, the Ratio IC50 in the experiment listed under Cricetulus griseus [7] was 2.
For `Nc1nc2[nH]c(CCCCc3ccc(C(=O)N[C@@H](CCC(=O)O)C(=O)O)cc3)cc2c(=O)[nH]1`, the IC50 in experiment [1] and in experiment [2] was above 1000 nM each time.
For the compound `Nc1nc2[nH]c(CCCNc3ccc(C(=O)N[C@@H](CCC(=O)O)C(=O)O)cc3)cc2c(=O)[nH]1`, the IC50 worked out at 670 nM in experiment [1]; 697 nM in experiment [2]; 1.76 nM in experiment [3]; 235 nM in experiment [4]; 1.51 nM in experiment [5]. Also, the Ratio IC50 in the experiment listed under Cricetulus griseus [6] is 3; in the experiment listed under Cricetulus griseus [7], 6; in experiment [8], 2.
`Nc1nc2[nH]c(CCCN(C=O)c3ccc(C(=O)N[C@@H](CCC(=O)O)C(=O)O)cc3)cc2c(=O)[nH]1`: the concentration for half-maximal inhibition (IC50) in experiment [1] was above 1000 nM; in experiment [2] it was above 1000 nM; in experiment [3] it was 35.6 nM; in experiment [4] it was 893 nM; in experiment [5] it was 0.61 nM. In addition, the Ratio IC50 in the experiment listed under Cricetulus griseus [7] was determined as 16.
For `Nc1nc2[nH]c(CCCc3ccc(C(=O)N[C@@H](CCC(=O)O)C(=O)O)cc3)cc2c(=O)[nH]1`, the IC50 was 649 nM in experiment [1] and above 1000 nM in experiment [2].

The values are drawn from ChEMBL document CHEMBL4622881, “Design, synthesis and biological evaluation of novel pyrrolo[2,3-d]pyrimidine as tumor-targeting agents with selectivity for tumor uptake by high affinity folate receptors over the reduced folate carrier” (Bioorg Med Chem, 2020).
